Reference: publication PMC2134812 (The Journal of Cell Biology, 1997)
“Also recorded” adds a separate entry of the source.

What was measured:
[1] = molecular target: specific receptors (binding sites) for LIP2 on B5 human prostatic adenocarcinoma cells (human (endogenous in B5)); assay: radioligand binding
PC12 cells [2] = assay: F-actin redistribution in PC12 cells; format: cell-based, rat
Outline: (§1)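 B5 cells and PC12 cells were seeded in RPMI-1640 with 1% horse serum, with PC12 cells on poly-D-lysine. After 18 h, cells were exposed for 2 min at 37°C to test peptide (10−7, 10−8 or 10−9 M) or 100 ng/ml NGF. For PC12, a control peptide was used at 10−6 and 10−7 M. Cells were PBS-washed, fixed in 3% paraformaldehyde for 20 min and permeabilised in 0.1% Triton X-100 for 2 min. F-actin was stained with phallacidin–BODIPY or phalloidin–rhodamine and examined by fluorescence microscopy.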

B5 and SH-SY5Y cells = assay: Competition of 125I-LIP2 binding; design: species or system human; details: 2 μM competitor, preincubated 1 h at 4°C, 10 nM 125I-LIP2
B5 cells = assay: F-actin redistribution in B5 cells; format: cell-based, human; details: 2 min at 37°C; LIP1, LIP2 or 100 ng/ml NGF
Outline: as §1

PC12 cells [3] = assay: Neurite outgrowth in PC12 cultures; format: cell-based, rat; details: NGF-treated; data not shown
chick embryo DRG ganglia = assay: Neurite outgrowth in dorsal root ganglia; format: cell-based; details: 10 ng of mouse NGF; data not shown
Outline: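 Dorsal root ganglia were dissected from 9-day-old chick embryos. They were cultured with test peptides at 10−7, 10−8 and 10−9 M, or with 10 ng mouse NGF. Neurite outgrowth was scored.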

Trk protein [4] = assay: Trk tyrosine phosphorylation in PC12 cells overexpressing TrkA; format: cell-based; details: 200 ng/ml NGF, 5 min
Outline: (§2)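 Confluent B5 cells or TrkA-overexpressing PC12 cells (10–15-fold TrkA) were stimulated for 5 min with test peptide at 10−9 or 10−7 M, or with NGF at 200 ng/ml. Lysates were immunoprecipitated with a pan-Trk antibody against the TrkA C-terminus and run on 7.5% SDS-PAGE. Blots were probed overnight at 4°C with HRP-anti-phosphotyrosine (1:2,500) and detected by ECL. They were then stripped and reprobed with pan-Trk antibody as a loading control.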

Trk protein [5] = assay: Trk tyrosine phosphorylation in B5 cells; format: cell-based, human; details: 200 ng/ml NGF, 5 min
Outline: as §2

Trk protein [6] = details: ref Kaplan et al., 1991; cited from earlier work

Row | Molecule | Inhibition of 125I-LIP2 binding (in words) (B5 and SH-SY5Y cells) | also measured
1 | 125I-LIP2 (iodinated 38aa synthetic peptide, sequence -40 to -3 of the rat NGF precursor) |  | Kd, high affinity binding site [1]: 2.8 nM; Kd, low affinity binding site [1]: 48 nM
2 | LIP2 (38aa synthetic peptide, sequence -40 to -3 of the rat NGF precursor), unlabelled |  | Kd [1]: 200 to 400 nM
3 | [Tyr^8] bradykinin (RPPGFSPYR; Bradykinin; UniProt P01042 381-389, looked up, variant F8Y) |  | F-actin redistribution, control peptide (PC12 cells [2]; 10^−6 and 10^−7 M): had no effect
4 | aprotinin | No significant inhibitory effect | 
5 | bombesin | No significant inhibitory effect | 
6 | cytochrome c | No significant inhibitory effect | 
7 | epidermal growth factor | No significant inhibitory effect | 
8 | leupeptin | No significant inhibitory effect | 
9 | methionine enkephalin | No significant inhibitory effect | 
10 | neurotensin | No significant inhibitory effect | 
11 | pepstatin A | No significant inhibitory effect | 
12 | somatostatin | No significant inhibitory effect | 
13 | substance P | No significant inhibitory effect | 
14 | ubiquitin | No significant inhibitory effect | 
15 | vasoactive intestinal peptide [vasoactive intestinal peptide (VIP)] | No significant inhibitory effect | 
16 | vasopressin | No significant inhibitory effect | 
17 | α2-macroglobulin | No significant inhibitory effect | 
18 | α-melanocyte stimulating hormone | No significant inhibitory effect | 
19 | NGF: mature 118aa NGF peptide (protein) SSTHPVFHMGEFSVCDSVSVWVGDKTTATDIKGKEVTVLAEVNINNSVFRQYFFETKCRASNPVESGCRGIDSKHWNSYCTTTHTFVKALTTDEKQAAWRFIRIDTACVCVLSRKATRRG | did not show any significant inhibition | F-actin redistribution, NGF (PC12 cells [2]; 2 min at 37°C, 100 ng/ml NGF): more abundant ruffling; F-actin redistribution (B5 cells): neither NGF nor the peptides induced F-actin rearrangement in B5 cells; also recorded: had no effect on B5 cells; Neurite outgrowth, NGF (PC12 cells [3]): dense neurite outgrowth; Neurite outgrowth, NGF (chick embryo DRG ganglia): dense neurite outgrowth; Trk tyrosine phosphorylation, NGF (Trk protein [4]): phosphorylation of Trk; Trk tyrosine phosphorylation, NGF (Trk protein [5]): phosphorylation of Trk; Time to trk tyrosine phosphorylation by NGF (Trk protein [6]): ≤ 1 min
